Assay results as given in ChEMBL document CHEMBL1681746, “N-benzylimidazole carboxamides as potent, orally active stearoylCoA desaturase-1 inhibitors” (Bioorg Med Chem Lett, 2011).
Each block holds one compound with its values, some of them ahead of it.

Legend:
CYP1A2 = target: T1, CYP1A2 (Homo sapiens, UniProt P05177); assay: Inhibition of CYP1A2 at 3 uM; format: ADME
T1 sequence (P05177 whole entry): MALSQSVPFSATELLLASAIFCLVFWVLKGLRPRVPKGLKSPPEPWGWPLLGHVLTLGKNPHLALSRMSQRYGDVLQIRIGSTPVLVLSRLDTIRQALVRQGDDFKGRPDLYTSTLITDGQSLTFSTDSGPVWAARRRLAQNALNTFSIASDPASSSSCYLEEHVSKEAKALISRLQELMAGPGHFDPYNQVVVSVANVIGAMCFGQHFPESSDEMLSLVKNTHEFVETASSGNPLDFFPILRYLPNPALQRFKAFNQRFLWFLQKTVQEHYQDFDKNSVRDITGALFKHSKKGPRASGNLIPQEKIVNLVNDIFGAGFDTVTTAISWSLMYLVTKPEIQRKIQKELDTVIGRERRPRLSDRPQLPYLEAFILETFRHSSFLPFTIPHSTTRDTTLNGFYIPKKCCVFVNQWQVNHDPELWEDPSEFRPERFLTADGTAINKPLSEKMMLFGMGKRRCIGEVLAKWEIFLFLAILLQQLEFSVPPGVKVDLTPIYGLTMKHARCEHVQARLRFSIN
Outline: (§1)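 Percent inhibition of each CYP isoform (1A2, 2C9, 2D6, 3A4) measured at […] test concentration.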

CYP2D6 = CYP2D6 (Homo sapiens, UniProt P10635); assay: Inhibition of CYP2D6 at 3 uM; format: ADME; outline: as §1
CYP3A4 = CYP3A4 (Homo sapiens, UniProt P08684); assay: Inhibition of CYP3A4 at 3 uM; format: ADME; outline: as §1
[1] = Apparent permeability of the compound by PAMPA; format: ADME
Acyl-CoA desaturase 1 [2] = target: T2, Acyl-CoA desaturase 1 (Rattus norvegicus, UniProt P07308); assay: Inhibition of rat liver SCD1 assessed as formation of deuterated oleoylCoA by HTMS assay
T2 sequence (P07308 whole entry): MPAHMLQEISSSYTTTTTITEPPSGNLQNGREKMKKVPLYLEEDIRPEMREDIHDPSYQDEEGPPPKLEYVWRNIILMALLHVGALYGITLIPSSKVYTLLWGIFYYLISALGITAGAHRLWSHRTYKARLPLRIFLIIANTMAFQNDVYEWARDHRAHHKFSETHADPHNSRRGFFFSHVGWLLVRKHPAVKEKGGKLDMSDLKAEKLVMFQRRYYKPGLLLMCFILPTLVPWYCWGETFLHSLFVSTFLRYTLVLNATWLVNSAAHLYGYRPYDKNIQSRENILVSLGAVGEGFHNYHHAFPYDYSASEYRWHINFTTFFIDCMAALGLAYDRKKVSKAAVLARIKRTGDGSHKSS
Outline: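 Rat liver microsomes as enzyme source. RapidFire high-throughput mass spectrometry quantitates deuterated oleoylCoA formed from deuterated stearoylCoA substrate.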

hERG = hERG (Homo sapiens, UniProt Q12809); assay: Displacement of [3H]-dofetilide from human ERG at 10 uM; conditions: probe [3H]-dofetilide
Outline: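 Dofetilide binding assay; percent inhibition measured at […] test concentration.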

CYP2C9 = CYP2C9 (Homo sapiens, UniProt P11712); assay: Inhibition of CYP2C9 at 3 uM; format: ADME; outline: as §1
Stearoyl-CoA desaturase = target: T3, Stearoyl-CoA desaturase (Homo sapiens, UniProt O00767); assay: Inhibition of human SCD1
T3 sequence (O00767 whole entry): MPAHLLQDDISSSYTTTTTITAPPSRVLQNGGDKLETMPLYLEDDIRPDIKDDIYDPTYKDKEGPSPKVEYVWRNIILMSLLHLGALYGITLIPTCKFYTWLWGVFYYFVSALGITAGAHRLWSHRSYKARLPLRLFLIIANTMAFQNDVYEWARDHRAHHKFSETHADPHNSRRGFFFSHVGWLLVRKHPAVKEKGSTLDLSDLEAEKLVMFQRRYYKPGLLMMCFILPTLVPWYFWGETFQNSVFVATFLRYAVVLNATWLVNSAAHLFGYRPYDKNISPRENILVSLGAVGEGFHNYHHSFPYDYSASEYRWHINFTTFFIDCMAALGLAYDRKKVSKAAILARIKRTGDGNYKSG
Outline: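 Orthogonal assay using tritiated stearoylCoA substrate and human liver microsomes as enzyme source; IC₅₀ determined.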

Acyl-CoA desaturase 1 [3] = target: T2, Acyl-CoA desaturase 1; assay: Inhibition of rat liver SCD1 using [3H]-stearoylCoA
[4] = Intrinsic clearance in human liver microsomes assessed per mg of protein; format: ADME, Microsome
[5] = Intrinsic clearance in rat liver microsomes assessed per mg of protein; format: ADME, Microsome
[6] = Volume of distribution at steady state in rat; format: ADME, organism-based; conditions: in vivo, read-out: Vdss
[7] = Clearance in rat; format: ADME, organism-based; conditions: in vivo
[8] = Half life in po dosed in rat; format: ADME, organism-based; conditions: in vivo
[9] = Oral bioavailability in rat; format: ADME, organism-based; conditions: in vivo
Plasma [10] = assay: Free plasma concentration in Sprague-Dawley rat plasma at 30 mg/kg, po; format: ADME, organism-based; set-up: dose 30 mg/kg, route oral; conditions: in vivo
Plasma [11] = assay: Drug level in Sprague-Dawley rat plasma at 10 mg/kg, po; format: ADME, organism-based; set-up: dose 10 mg/kg, route oral; conditions: in vivo
Outline: (§2)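 Sprague–Dawley rats, n = 8 per dose group, fasted 20 h, then LEFA diet 24 h. Next day given po doses of 1, 10 or 30 mg/kg in 0.5% methylcellulose. Total drug concentration measured in plasma sampled 3 h post dose.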

Cytochrome P450 2D6 = Cytochrome P450 2D6 (Homo sapiens, UniProt P10635); assay: Inhibition of CYP2D6; format: ADME
Rattus norvegicus [12] = assay: Reduction of desaturation index in low essential fatty acid diet model of Sprague-Dawley rat plasma at 10 mg/kg, po after 3 hrs; format: functional; set-up: scale not given: the % may be the effect or the level left
Outline: (§3)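 Sprague–Dawley rats, n = 8 per dose group, fasted 20 h, then fed low essential fatty acid (LEFA) diet for 24 h. Next day dosed po in 0.5% methylcellulose vehicle. Plasma taken 3 h post dose. Stearic and oleic acid extracted from plasma and quantitated by LC/MS. DI = total oleic:stearic acid ratio; % reduction relative to vehicle group.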

[13] = Genotoxicity in Salmonella Typhimurium by Ames test; format: toxicity; conditions: salmonella enterica subsp. enterica serovar typhimurium
Rattus norvegicus [14] = assay: Reduction of desaturation index in po dosed low essential fatty acid diet model of Sprague-Dawley rat plasma after 3 hrs; format: functional, organism-based; outline: as §3
Plasma [15] = assay: Drug level in Sprague-Dawley rat plasma at 30 mg/kg, po; format: ADME, organism-based; set-up: dose 30 mg/kg, route oral; conditions: in vivo; outline: as §2
Cytochrome P450 2C19 = Cytochrome P450 2C19 (Homo sapiens, UniProt P33261); assay: Inhibition of CYP2C19; format: ADME
[16] = target: Voltage-gated inwardly rectifying potassium channel KCNH2 (Homo sapiens, UniProt Q12809); assay: Inhibition of human ERG by patch clamp assay
Rattus norvegicus [17] = assay: Reduction of desaturation index in low essential fatty acid diet model of Sprague-Dawley rat plasma at 30 mg/kg, po after 3 hrs; format: functional; set-up: scale not given: the % may be the effect or the level left; outline: as §3
Cytochrome P450 2C9 = Cytochrome P450 2C9 (Homo sapiens, UniProt P11712); assay: Inhibition of CYP2C9; format: ADME
Plasma [18] = assay: Free plasma concentration in Sprague-Dawley rat plasma at 1 mg/kg, po; format: ADME, organism-based; set-up: dose 1 mg/kg, route oral; conditions: in vivo
Plasma [19] = assay: Free plasma concentration in Sprague-Dawley rat plasma at 10 mg/kg, po; format: ADME, organism-based; set-up: dose 10 mg/kg, route oral; conditions: in vivo
Rattus norvegicus [20] = assay: Reduction of desaturation index in low essential fatty acid diet model of Sprague-Dawley rat plasma at 1 mg/kg, po after 3 hrs; format: functional; set-up: scale not given: the % may be the effect or the level left; outline: as §3
Rattus norvegicus [21] = assay: Toxicity in low essential fatty acid diet model of Sprague-Dawley rat ocular tissue assessed as red eye formation at 1 to 30 mg/kg, po after 27 hrs; format: organism-based; set-up: dose 1-30 mg/kg, route oral; conditions: in vivo
Outline: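 LEFA-diet Sprague–Dawley rats (n = 8/group) dosed po in 0.5% methylcellulose with plasma sampled at 3 h. Animals then held for observation. Ocular tissues (red eyes) assessed at 27 h post-dose.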

Cytochrome P450 1A2 = target: T4, Cytochrome P450 1A2 (Homo sapiens, UniProt P05177); assay: Inhibition of CYP1A2; format: ADME
T4 sequence (P05177 whole entry): T1 sequence (P05177 whole entry)

Cytochrome P450 3A4 = Cytochrome P450 3A4 (Homo sapiens, UniProt P08684); assay: Inhibition of CYP3A4; format: ADME
Plasma [22] = assay: Drug level in Sprague-Dawley rat plasma at 1 mg/kg, po; format: ADME, organism-based; set-up: dose 1 mg/kg, route oral; conditions: in vivo; outline: as §2

Voltage-gated inwardly rectifying potassium channel KCNH2, sequence (Q12809 whole entry): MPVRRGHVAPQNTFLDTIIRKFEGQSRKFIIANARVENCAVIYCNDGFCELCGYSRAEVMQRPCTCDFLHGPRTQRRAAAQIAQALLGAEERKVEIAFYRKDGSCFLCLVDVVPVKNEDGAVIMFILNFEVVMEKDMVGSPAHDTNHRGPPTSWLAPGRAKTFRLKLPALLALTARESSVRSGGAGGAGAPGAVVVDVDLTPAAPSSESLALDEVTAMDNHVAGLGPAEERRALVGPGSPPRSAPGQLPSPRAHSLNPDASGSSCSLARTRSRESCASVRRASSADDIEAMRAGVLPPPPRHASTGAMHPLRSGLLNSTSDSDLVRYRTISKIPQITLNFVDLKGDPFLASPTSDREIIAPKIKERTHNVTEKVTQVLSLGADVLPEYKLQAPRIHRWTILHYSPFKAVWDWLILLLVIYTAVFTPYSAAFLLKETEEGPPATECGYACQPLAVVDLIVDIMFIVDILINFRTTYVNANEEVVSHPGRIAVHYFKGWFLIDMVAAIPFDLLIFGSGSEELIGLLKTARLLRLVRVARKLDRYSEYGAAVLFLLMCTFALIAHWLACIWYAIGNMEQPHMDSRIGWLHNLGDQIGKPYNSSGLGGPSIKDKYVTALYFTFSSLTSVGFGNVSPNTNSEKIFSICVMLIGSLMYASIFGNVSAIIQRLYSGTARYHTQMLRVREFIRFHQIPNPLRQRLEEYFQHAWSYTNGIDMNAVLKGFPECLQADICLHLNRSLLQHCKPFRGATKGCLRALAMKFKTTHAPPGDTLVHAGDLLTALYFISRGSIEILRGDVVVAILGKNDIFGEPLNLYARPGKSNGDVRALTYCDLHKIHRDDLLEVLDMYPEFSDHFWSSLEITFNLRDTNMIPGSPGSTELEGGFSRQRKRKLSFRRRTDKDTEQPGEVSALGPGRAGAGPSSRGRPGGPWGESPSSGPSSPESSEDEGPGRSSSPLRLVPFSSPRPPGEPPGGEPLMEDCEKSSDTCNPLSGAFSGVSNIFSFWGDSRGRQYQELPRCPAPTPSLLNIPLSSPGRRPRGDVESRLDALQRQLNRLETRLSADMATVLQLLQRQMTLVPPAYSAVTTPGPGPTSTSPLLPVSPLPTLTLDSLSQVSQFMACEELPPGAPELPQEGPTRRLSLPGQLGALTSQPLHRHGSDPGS
hERG, sequence (Q12809 whole entry): as above
CYP2C9, sequence (P11712 whole entry): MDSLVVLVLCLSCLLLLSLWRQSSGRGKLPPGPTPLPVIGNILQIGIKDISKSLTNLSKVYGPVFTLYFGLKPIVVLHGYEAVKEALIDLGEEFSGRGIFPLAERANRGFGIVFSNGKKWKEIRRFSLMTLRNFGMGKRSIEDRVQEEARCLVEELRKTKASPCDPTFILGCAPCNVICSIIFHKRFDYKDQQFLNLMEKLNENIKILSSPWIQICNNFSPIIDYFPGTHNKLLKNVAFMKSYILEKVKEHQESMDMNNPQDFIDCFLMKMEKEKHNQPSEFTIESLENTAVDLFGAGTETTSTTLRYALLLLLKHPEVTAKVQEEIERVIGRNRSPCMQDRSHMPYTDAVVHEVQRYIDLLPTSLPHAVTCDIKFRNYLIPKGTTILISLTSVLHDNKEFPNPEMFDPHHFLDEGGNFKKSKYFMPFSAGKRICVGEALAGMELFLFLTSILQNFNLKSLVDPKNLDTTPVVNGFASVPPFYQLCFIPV
Cytochrome P450 2C9, sequence (P11712 whole entry): as above
Cytochrome P450 2D6, sequence (P10635 whole entry): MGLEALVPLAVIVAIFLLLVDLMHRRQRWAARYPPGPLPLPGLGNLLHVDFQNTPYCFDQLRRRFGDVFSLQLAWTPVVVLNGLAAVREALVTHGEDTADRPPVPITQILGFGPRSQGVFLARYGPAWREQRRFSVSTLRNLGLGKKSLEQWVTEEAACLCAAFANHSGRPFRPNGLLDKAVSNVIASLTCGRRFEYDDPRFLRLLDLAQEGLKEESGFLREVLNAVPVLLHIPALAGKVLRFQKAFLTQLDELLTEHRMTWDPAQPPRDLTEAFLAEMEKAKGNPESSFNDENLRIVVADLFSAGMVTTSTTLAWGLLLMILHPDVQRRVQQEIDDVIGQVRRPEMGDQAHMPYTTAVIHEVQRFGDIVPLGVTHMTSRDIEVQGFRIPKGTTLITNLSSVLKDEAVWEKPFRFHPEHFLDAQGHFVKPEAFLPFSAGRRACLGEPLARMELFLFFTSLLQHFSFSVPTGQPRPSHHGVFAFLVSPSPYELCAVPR
CYP2D6, sequence (P10635 whole entry): as above
Cytochrome P450 2C19, sequence (P33261 whole entry): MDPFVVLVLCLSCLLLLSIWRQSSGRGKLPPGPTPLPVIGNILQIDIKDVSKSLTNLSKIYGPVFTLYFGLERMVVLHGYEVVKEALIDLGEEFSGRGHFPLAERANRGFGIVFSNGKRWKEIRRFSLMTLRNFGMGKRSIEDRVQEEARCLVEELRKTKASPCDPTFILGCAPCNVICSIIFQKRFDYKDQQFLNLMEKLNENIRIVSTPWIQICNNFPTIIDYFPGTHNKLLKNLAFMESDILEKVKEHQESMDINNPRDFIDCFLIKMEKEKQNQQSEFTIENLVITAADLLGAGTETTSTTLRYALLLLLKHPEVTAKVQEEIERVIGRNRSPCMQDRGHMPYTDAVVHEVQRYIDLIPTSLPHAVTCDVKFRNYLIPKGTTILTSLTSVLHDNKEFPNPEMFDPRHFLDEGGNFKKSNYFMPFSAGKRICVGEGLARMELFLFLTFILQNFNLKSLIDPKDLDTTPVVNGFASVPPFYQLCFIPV
CYP3A4, sequence (P08684 whole entry): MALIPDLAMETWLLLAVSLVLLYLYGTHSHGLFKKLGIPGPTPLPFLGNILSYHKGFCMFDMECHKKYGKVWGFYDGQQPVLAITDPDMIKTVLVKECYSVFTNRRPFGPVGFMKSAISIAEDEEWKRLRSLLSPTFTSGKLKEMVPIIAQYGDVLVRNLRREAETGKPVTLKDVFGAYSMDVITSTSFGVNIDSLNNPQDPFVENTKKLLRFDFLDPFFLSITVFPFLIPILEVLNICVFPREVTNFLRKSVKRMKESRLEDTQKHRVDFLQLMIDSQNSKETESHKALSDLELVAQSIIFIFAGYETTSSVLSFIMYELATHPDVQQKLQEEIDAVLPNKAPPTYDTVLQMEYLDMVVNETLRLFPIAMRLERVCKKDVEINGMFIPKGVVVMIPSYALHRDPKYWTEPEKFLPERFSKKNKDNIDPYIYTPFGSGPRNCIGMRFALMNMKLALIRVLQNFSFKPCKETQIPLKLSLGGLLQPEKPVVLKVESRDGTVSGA
Cytochrome P450 3A4, sequence (P08684 whole entry): as above

Structure (SMILES): Cc1c(C(=O)N=C(N)N)ncn1Cc1ccc(Cl)cc1
inhibition at 3 µM (CYP1A2): < 1%
inhibition at 3 µM (CYP2D6): < 1%
inhibition at 3 µM (CYP3A4): < 1%
Papp [1]: 2.6 ×10⁻⁶ cm/s
IC50 (Acyl-CoA desaturase 1 [2]): 68 nM
inhibition at 10 µM (hERG): 64%
inhibition at 3 µM (CYP2C9): < 1%
IC50 (Stearoyl-CoA desaturase): 217 nM
IC50 (Acyl-CoA desaturase 1 [3]): 94 nM
microsomal CLint [4]: 15.5 µL/min/mg
microsomal CLint [5]: 74.1 µL/min/mg

Structure (SMILES): CC(=O)NCCNC(=O)c1cn(Cc2ccc(F)c(C(F)(F)F)c2)cn1
IC50 (Acyl-CoA desaturase 1 [3]): 2750 nM

Structure (SMILES): Cn1ccc(NC(=O)c2cnn(Cc3ccc(Cl)c(C(F)(F)F)c3)c2)n1
half-life [8]: 78 min
bioavailability [9]: 66%
IC50 (Acyl-CoA desaturase 1 [3]): 63 nM
microsomal CLint [4]: 25.9 µL/min/mg
Vd [6]: 0.7 L/kg
clearance [7]: 30 mL/min/kg

Structure (SMILES): Cn1ccc(NC(=O)c2cn(CCc3ccccc3Cl)cn2)n1
IC50 (Acyl-CoA desaturase 1 [3]): 126 nM

Structure (SMILES): Cn1ncc(NC(=O)c2cn(Cc3cccc(C(F)(F)F)c3)cn2)n1
IC50 (Acyl-CoA desaturase 1 [3]): 25 nM

Structure (SMILES): Cn1ccc(NC(=O)c2cn(CC3(CC4CC4)CCC3)cn2)n1
IC50 (Acyl-CoA desaturase 1 [3]): 101 nM

Structure (SMILES): Cn1ccc(NC(=O)c2ccn(Cc3cccc(C(F)(F)F)c3)n2)n1
IC50 (Acyl-CoA desaturase 1 [3]): 2140 nM

Structure (SMILES): Cn1ccc(NC(=O)c2ncn(Cc3cccc(C(F)(F)F)c3)n2)n1
IC50 (Acyl-CoA desaturase 1 [3]): 113 nM

Structure (SMILES): Cn1ccc(NC(=O)c2cn(Cc3cccc(C(F)(F)F)c3)cn2)n1
IC50 (Acyl-CoA desaturase 1 [3]): 11 nM
microsomal CLint [4]: < 8 µL/min/mg
Vd [6]: 8.1 L/kg
clearance [7]: 463 mL/min/kg

Structure (SMILES): Cc1c(C(=O)Nc2ccn(C)n2)ncn1Cc1cccc(C(F)(F)F)c1
Cp(f) (Plasma [10]): 2035 nM
half-life [8]: 138 min
Drug uptake (Plasma [11]): 1703 ng/mL
IC50 (Cytochrome P450 2D6): > 30 µM
Activity (Rattus norvegicus [12]): 85%
Activity [13]: Non-toxic
Activity (Rattus norvegicus [14]): Dose-dependent effect
Drug uptake (Plasma [15]): 6491 ng/mL
bioavailability [9]: 52%
IC50 (Cytochrome P450 2C19): > 30 µM
IC50 [16]: 28.9 µM
Activity (Rattus norvegicus [17]): 84%
IC50 (Cytochrome P450 2C9): > 30 µM
Cp(f) (Plasma [18]): 17.6 nM
IC50 (Acyl-CoA desaturase 1 [3]): 11.8 nM
Cp(f) (Plasma [19]): 533.5 nM
Activity (Rattus norvegicus [20]): 55%
Activity (Rattus norvegicus [21]): Toxic
IC50 (Cytochrome P450 1A2): > 30 µM
microsomal CLint [4]: < 8 µL/min/mg
microsomal CLint [5]: < 18 µL/min/mg
IC50 (Cytochrome P450 3A4): > 30 µM
Drug uptake (Plasma [22]): 56.8 ng/mL
Vd [6]: 4.5 L/kg
clearance [7]: 43 mL/min/kg

The remaining lines, values ahead:

IC50 (Acyl-CoA desaturase 1 [3]): 33 nM
microsomal CLint [4]: < 8 µL/min/mg
Vd [6]: 10.2 L/kg
clearance [7]: 641 mL/min/kg
Structure (SMILES): Cn1ccc(NC(=O)c2cn(Cc3ccc(Cl)c(C(F)(F)F)c3)nn2)n1

IC50 (Stearoyl-CoA desaturase): 88 nM
IC50 (Acyl-CoA desaturase 1 [3]): 32 nM
Structure (SMILES): Cn1ccc(NC(=O)c2cn(Cc3cccc(OC(F)(F)F)c3)cn2)n1

IC50 (Acyl-CoA desaturase 1 [3]): 63 nM
Structure (SMILES): Cn1cnc(NC(=O)c2cn(Cc3ccc(Cl)c(C(F)(F)F)c3)cn2)n1

IC50 (Acyl-CoA desaturase 1 [3]): 57 nM
Structure (SMILES): Cn1ccc(NC(=O)c2cn(Cc3cccc(Cl)c3)cn2)n1

IC50 (Acyl-CoA desaturase 1 [3]): 16 nM
Structure (SMILES): Cn1ccc(NC(=O)c2cn(Cc3ccc(Cl)c(C(F)(F)F)c3)cn2)n1
